Experimental data pooled from the literature.
Lines come from different studies, so protocols differ.
Target: Mitogen-activated protein kinase kinase kinase 12 (MAP3K12, Homo sapiens, UniProt Q12852)
Residues used in one study (Q12852 1-859): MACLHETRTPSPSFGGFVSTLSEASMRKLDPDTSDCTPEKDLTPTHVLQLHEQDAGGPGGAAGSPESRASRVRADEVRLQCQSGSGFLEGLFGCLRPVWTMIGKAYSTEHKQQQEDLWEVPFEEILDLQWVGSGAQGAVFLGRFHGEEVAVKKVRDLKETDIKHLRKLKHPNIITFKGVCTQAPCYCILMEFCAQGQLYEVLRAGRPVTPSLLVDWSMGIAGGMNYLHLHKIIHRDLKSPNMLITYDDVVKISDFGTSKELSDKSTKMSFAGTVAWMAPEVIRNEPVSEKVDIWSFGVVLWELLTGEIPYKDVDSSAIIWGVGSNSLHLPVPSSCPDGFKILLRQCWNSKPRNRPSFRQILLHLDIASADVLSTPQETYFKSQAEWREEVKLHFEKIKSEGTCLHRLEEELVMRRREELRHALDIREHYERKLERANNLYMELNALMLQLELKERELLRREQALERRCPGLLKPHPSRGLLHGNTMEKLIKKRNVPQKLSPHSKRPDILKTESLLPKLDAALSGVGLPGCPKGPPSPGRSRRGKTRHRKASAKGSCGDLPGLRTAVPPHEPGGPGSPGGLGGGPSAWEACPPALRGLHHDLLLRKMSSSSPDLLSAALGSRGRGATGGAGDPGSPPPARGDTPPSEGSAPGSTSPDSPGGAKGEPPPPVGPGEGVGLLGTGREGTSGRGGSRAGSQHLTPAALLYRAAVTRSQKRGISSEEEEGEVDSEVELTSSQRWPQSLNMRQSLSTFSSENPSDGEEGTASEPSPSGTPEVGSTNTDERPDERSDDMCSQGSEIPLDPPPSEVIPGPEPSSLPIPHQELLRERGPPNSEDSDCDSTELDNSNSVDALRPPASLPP

Compound | observed | method | concentration | remaining binding
CC(=O)C1=C(C)N(c2cccc(C(F)(F)F)c2)C(=O)N[C@@H]1c1ccc(C#N)nc1 | cell-free assay | competition with immobilised ligand | 1 µM | 86.8%
Cc1cnn2ncc(-c3ccnc(N(C)C)n3)c2c1 | binding |  | 1 µM | 83%
O=C(NCC1CCOCC1)c1n[nH]cc1NC(=O)c1c(F)cccc1F | binding | competition with immobilised ligand | 1 µM | 85%
c1cncc(-c2cccc(Nc3nccc(NC4CCCCC4)n3)c2)c1 | binding | competition with immobilised ligand | 10 µM | 67%
c1cnn2ncc(-c3ccnc(N4CCC45COC5)n3)c2c1 | binding |  | 1 µM | 74%
COc1ncc2cc3ccccc3nc2c1C#N | cell-free assay | competition with immobilised ligand | 5 µM | 81%
O=C1CCc2cc(Nc3cc(OC4CCOCC4)c([N+](=O)[O-])cc3Cl)ccc2N1 | cell-free assay | competition with immobilised ligand | 1 µM | 100%
F[C@@H]1CCN(c2nccc(-c3cnn4ncccc34)n2)C1 | binding |  | 1 µM | 100%
CN1CCN(c2cnc3c(C4CCN(C(=O)c5ccc(OC(F)(F)F)cc5N)CC4)ncnc3c2)CC1 | cell-free assay | competition with immobilised ligand | 1 µM | 100%
CN(C)c1nccc(-c2cnc3ncccn23)n1 | binding |  | 1 µM | 67%
O=C(c1ccc(Nc2ncc(Cl)c(-c3cc4ccccc4s3)n2)cc1)N1CCC(N2CCCC2)CC1 | binding | competition with immobilised ligand | 1 µM | 6.9%
CCN1CCN(Cc2ccc(C(=O)Nc3ccc(C)c(Oc4ccc5c(c4)CC(=O)N5)c3)cc2C(F)(F)F)CC1 | binding | competition with immobilised ligand | 1 µM | 100%
O=C(NCCCN1CCOCC1)c1ccc(Nc2ncc(Cl)c(-c3ccc(Cl)s3)n2)cc1 | binding | competition with immobilised ligand | 1 µM | 33%
N[C@H]1CCN(c2nccc(-c3cnn4ncccc34)n2)C1 | binding |  | 1 µM | 71%
O=C(N1CCS(=O)(=O)CC1)N1C[C@H](c2ccc(OC(F)(F)F)cc2)C[C@H](c2nc(C3CC3)no2)C1 | cell-free assay | competition with immobilised ligand | 1 µM | 0%
O=C(NCCCN1CCOCC1)c1ccc(Nc2nccc(-c3cc4ccccc4s3)n2)cc1 | binding | competition with immobilised ligand | 1 µM | 54%
Cc1cc(-n2nc(Cc3cc(F)cc(C(F)(F)F)c3)nc2C)ccc1C(N)=O | cell-free assay | competition with immobilised ligand | 1 µM | 100%
C[C@@H]1CCN(c2nccc(-c3cnn4ncccc34)n2)C1 | binding |  | 1 µM | 75%
FC(F)(F)c1ccc2c(c1)nc(-c1cccnc1)n2C1CC1 | cell-free assay | competition with immobilised ligand | 1 µM | 100%
CNC(=O)[C@@H]1CC[C@@H](n2c(-c3ccc4cnccc4c3)nc3ccc(C(=O)NCc4cccc(C(N)=O)c4)cc32)C1 | binding | competition with immobilised ligand | 1 µM | 100%
